Measurements gathered from unrelated publications.
Target: Activated CDC42 kinase 1 (TNK2, Homo sapiens, UniProt Q07912)

| Compound | assay | conditions | endpoint | result |
| --- | --- | --- | --- | --- |
| Cc1cnc(NC2CCOCC2)nc1-n1cnc(C(=O)NC(CN)c2cc(F)cc(Cl)c2)c1 (centres unmarked) | enzyme activity, inhibitor, radiometric | 1 µM | remaining activity | 110% |
| CS(=O)(=O)CCNCc1ccc(-c2ccc3ncnc(Nc4ccc(OCc5cccc(F)c5)c(Cl)c4)c3c2)o1 | cell-free assay | 0.5 µM | remaining signal | 97.5% |
| CNC(=O)c1ccc(Nc2ncc(C(F)(F)F)c(NCc3nccnc3N(C)S(C)(=O)=O)n2)cc1 | cell-free assay, competition with immobilised ligand | 0.1 µM | remaining binding | 100% |
| N#CCCc1ccc2c(c1)-c1[nH]c3ccc([N+](=O)[O-])cc3c1CC(=O)N2 | cell-free assay | 0.5 µM | remaining signal | 75.4% |
| Cc1ccc(C(=O)Nc2ccc(CN3CCN(C)CC3)c(C(F)(F)F)c2)cc1C#Cc1cnc2cccnn12 | enzyme activity, inhibitor | 23.5 nM | remaining activity | 100% |
| O=C(Nc1cnn(-c2csc(C(=O)NC3COC3)c2)c1)Nc1ccccc1Cl | enzyme activity, inhibitor | 5 µM | remaining activity | 85.6% |
| Nc1ncnc2occ(-c3ccc(NC(=O)Nc4cc(C(F)(F)F)ccc4F)cc3)c12 | cell-free assay, inhibitor | 20 µM | remaining signal | 13% |
| O=S1(=O)N=C(NCc2ccc(OC(F)(F)F)cc2)Nc2cc(Cl)ccc21 | binding, competition with immobilised ligand | 10 µM | inhibition | > 90% |
| CN(C)C(=O)Cn1cc(-c2nc(C3(c4ccc(-c5cnc(N)nc5)cc4)CC3)no2)cn1 | cell-free assay, competition with immobilised ligand | 1 µM | remaining binding | 96% |
| Cc1ccc(C(=O)NCc2ccsc2)cc1C#Cc1cn(C(C)C)c2ncnc(N)c12 | enzyme activity, inhibitor | 1 µM | activity vs control | 19% |
| CCCOc1ccc(OC)c(F)c1C(=O)c1ccc(C(=O)N[C@@H]2CNC[C@H]2NC(=O)c2ccc3[nH]ncc3c2)cc1 | enzyme activity, inhibitor | 10 µM | remaining activity | 92% |
| N#CC1(c2ccccn2)CCN(Cc2cc(C(=O)N3CCCC3)c(=O)n3ccccc23)CC1 | cell-free assay, competition with immobilised ligand | 1 µM | remaining binding | 85% |
| CC(C)(C)c1nc2c(s1)c1nc(N)ncc1c1ccc(NS(=O)(=O)c3c(F)cccc3F)c(F)c12 | enzyme activity, inhibitor, radiometric | 1 µM | remaining activity | 75% |
| CN(C)CC#Cc1ccc(OCCCc2sc(N3CCc4cccc(C(=O)Nc5nc6ccccc6s5)c4C3)nc2C(=O)O)c(F)c1 | cell-free assay, competition with immobilised ligand | 1 µM | remaining binding | 100% |
| Cc1sc(C(=O)NC2COC2)cc1-n1cc(NC(=O)Nc2c(F)cccc2Cl)cn1 | enzyme activity, inhibitor | 10 µM | remaining activity | 106% |
| c1ccc(CNc2nc(N3CCOc4ccccc43)nc3c2CCCC3)cc1 | target engagement in cells, inhibitor, chemoproteomics | 20 mM | inhibition | -11.3% |
| O=C(O)c1cc(-c2ccc(C3CCNCC3)cc2)c2ccc(-c3ccc(C(F)(F)F)cc3)cc2c1 | cell-free assay, competition with immobilised ligand | 1 µM | remaining binding | 100% |
